From PubChem
This is a sample that favours compounds with a hit; in the whole collection about 3.7% have one here.
KCNQ1 act: potentiates or activates the human KCNQ1 potassium channel; P51787; CHO-K1 KCNQ1, thallium flux FluxOR fluorescence; active compounds read high; B-score at 10 µM; actives 0.35% (n = 310,000);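 active = fluorescence ratio B-score, a plate-corrected score, at least three library SD, with initial intensity B-score within 5 SD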
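System: CHO-K1 cells stably expressing KCNQ1 / Medium: assay buffer for compound exposure, DMSO matched across wells / Reagent: thallium- and potassium-containing depolarizing buffer / Compound: one concentration, matched DMSO / Incubation: 20 min compound pretreatment at room temperature / Measured by: kinetic FluxOR fluorescence, 10 s baseline plus 110 s post-stimulus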
hERG protect: compounds protecting human hERG from proarrhythmic drug block; Q12809; CHO-hERG, FluxOR thallium flux, dofetilide IC70 present; activation (rescue from dofetilide block), less the hit threshold, % at 10 µM; actives 0.51% (n = 310,000); AID 1511;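 active = activation above the mean of controls blocked by dofetilide plus 5 SD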;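 note: thallium influx through hERG after potassium depolarization seen as dye fluorescence rise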
Kir21 block: Kir2.1 (mouse) channel inhibition. HEK293-Kir2.1, FluxOR thallium flux fluorescence; active compounds read low. B-score at 10 µM. actives 0.85% (n = 310,000);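 active = fluorescence ratio B-score at or below minus 3 SD of library scores, with starting-brightness B-score within 2 SD, cut at about -4.2 in these data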;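 note: channel flux triggered by added potassium and thallium sulfate stimulus; B-score of peak minus minimum fluorescence over baseline after thallium stimulus; more negative B-score means stronger Kir2.1 block with less thallium influx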
KCNK3 inh: human KCNK3 channel inhibition, primary screen | CHO-KCNK3 thallium flux, FluxOR fluorescence; active compounds read low | AID 602410 | B-score at 10 µM | actives 0.84% (n = 340,000) | O14649;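 active = B-score under library mean minus 4 SD, starting fluorescence ratio at most library mean plus 5 SD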;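 note: more negative B-score means stronger inhibition of thallium flux through KCNK3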
KCNK9 block: blocks the human KCNK9 two-pore domain potassium channel; actives 1.2% (n = 310,000); Q9NPC2; HEK293 KCNK9, FluxOR thallium flux fluorescence; active compounds read low; B-score at 10 µM;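 active = ratio B-score over 3 SD below the library mean, with starting fluorescence within 5 SD of its mean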;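 note: negative B-score means less thallium flux so channel inhibition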
KCNQ1 block: human KCNQ1 channel inhibition; CHO-K1 KCNQ1, FluxOR thallium flux fluorescence; active compounds read high; B-score at 10 µM; actives 1.3% (n = 310,000); AID 2642;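 active = compounds whose thallium flux B-score, printed positive for inhibition, exceeds three library SD while starting fluorescence stays within three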;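 note: channel opened by potassium depolarization with thallium stimulus after 20 min compound exposure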
An asterisk follows results filed as active; i = inactive; / = no result given.

SMILES	KCNQ1 act	hERG protect	Kir21 block	KCNK3 inh	KCNK9 block	KCNQ1 block
CC(=O)c1ccc(-c2ccc(C(=O)Nc3nc(C)c(C(C)=O)s3)o2)cc1	/	/	/	i	/	/
COc1ccc(NC(=O)COc2ccccc2C(=O)NCC(c2ccccc2)N(C)C)cc1Cl (stereo unspecified)	i	-9	-0.03	i	i	i
Cc1cccc(NC(=S)N/C(=N/S(=O)(=O)c2ccccc2)c2ccccc2)c1	i	5.2*	-1.4	i	i	i
Cn1c(=O)c2c(ncn2CC(=O)OCc2ccccc2)n(C)c1=O	i	5.3*	2.8	i	i	i
O=C(Cc1ccc(F)cc1)Nc1ccccc1Sc1ccccc1	i	-3	-6.3*	i	i	i
O=C(CCN1CCc2ccccc2C(c2ccccc2)C1)c1ccc2c(c1)OCCO2 (stereo unspecified)	i	-31	0.06	i	i	11*
COC(=O)C(NC(=O)c1ccc(F)cc1)(Nc1ncc(S(=O)(=O)c2ccc([N+](=O)[O-])cc2)s1)C(F)(F)F (stereo unspecified)	i	-21	1.5	i	i	7*
CCOC(=O)c1c(NC(=O)CSc2nnc(-c3cccnc3)o2)sc2c1CCC2	i	-2	1.3	i	i	i
CCNc1nc(NC(C)C)nc(N(C#N)Cc2ccccc2)n1	i	-2	-0.62	i	-7.3*	i
O=C(NC(=S)Nc1nc2ccccc2s1)c1ccco1	34*	9.2*	0.11	i	i	i
CC(C)(C)c1cc(CCC(=O)NCc2cccnc2)cc(C(C)(C)C)c1O	i	-4	-5.1*	i	i	i
CCOc1cc(/C=N/NC(=O)CNc2cccc(C)c2)ccc1OC(=O)c1ccccc1	i	-7	-0.68	i	i	i
C[C@@H]1CCCCCCCCC(=O)OCCN1C(=O)OC(C)(C)C	/	/	/	i	/	/
COc1ccc(S(=O)(=O)N(C)C[C@@H]2Oc3c(NS(C)(=O)=O)cccc3C(=O)N([C@@H](C)CO)C[C@H]2C)cc1	/	/	/	i	/	/
CC1CCC(C(C)C)C(=O)/C1=C/c1ccc(N)cc1 (stereo unspecified)	i	-7	-0.02	i	i	i
C=CCNCCCCOc1ccccc1-c1ccccc1	i	-11	-5.7*	i	i	i
c1ccc(SCCOCCN2CCc3ccccc3C2)cc1	i	-11	-5.4*	i	i	i
CCOC(=O)COc1cc(N2C(=O)CSCC2=O)c(Cl)cc1Cl	i	2	-1.6	i	i	i
O=C(Nc1cccnc1)Nc1cccc([N+](=O)[O-])c1	i	-6	-0.11	i	i	6*
CN(Cc1ccc(F)cc1)C(=O)c1cccc(S(=O)(=O)N2CCN(c3ccc(F)cc3)CC2)c1	i	-12	-0.01	i	i	i
O=C(C=C=Nc1ccccc1)C(=O)N=C=Cc1ccccc1	i	-10	-0.01	i	i	i
Nc1cc(Cl)ccc1C(=O)OCC(=O)N1CCCCCC1	/	/	/	i	/	/
CCN1/C(=C/C=C/C=C/c2sc3ccccc3[n+]2CC)Sc2ccccc21	i	-42	-3.9	/	i	17*
CCOC(=O)c1ccc(/C=C2\c3ccccc3C(=O)N2c2ccccc2)cc1F	/	/	/	i	/	/
O=C(Cc1ccc([N+](=O)[O-])cc1)N1CCCCCC1	i	-9	-0.84	i	i	i
SMILES	KCNQ1 act	hERG protect	Kir21 block	KCNK3 inh	KCNK9 block	KCNQ1 block
O=C1C2=C(CCCC2)C(=O)N1c1cccc(OCCBr)c1	i	-8	0	i	i	i
CCCCNc1c(-c2cccc(-c3ccc(OC)cc3)c2)nc2ccc(C)cn12	i	-35	0.19	i	i	7*
COC(=O)c1c(C)c2c(C)cc3ccccn3c-2c1C(=O)OC	i	-6	-0.24	i	i	i
C=CCNCCOc1c(C)cc(C)cc1Cl	i	-8	-2	i	i	i
O=C(CSc1nc2ccccc2c(=O)n1Cc1ccco1)N1CCN(c2ccccc2)CC1	i	-22	0.71	i	i	i
N#CC1=C(SCc2ccccc2)NC(=O)CC1c1ccccc1 (stereo unspecified)	i	-8	-11*	i	i	i
CCOc1ccc(-c2cc(C(=O)OC)[nH]n2)cc1	i	9.4*	0.34	i	i	i
Cc1ccc(CNC(=O)C2(NC(=O)Nc3ccc(C)cc3)CCCCC2)cc1	i	4.6*	-0.29	i	i	i
COc1ccc(Cn2ccnc2SCC(=O)Nc2ccccc2OC)cc1	i	-9	-4.5*	i	i	i
CC(C)=CCc1c2c(c(O)c3c(=O)c4c(oc13)-c1cc(O)c(O)cc1OC4C=C(C)C)C=CC(C)(C)O2 (stereo unspecified)	i	-6	1.3	/	i	i
Cc1ccc(N=c2oc3cc(O)ccc3cc2C(N)=O)cc1	i	2	1.1	i	i	i
CC(=O)NCc1ccc(S(=O)(=O)N2CCCN(C)CC2)cc1	i	0	-0.15	i	i	i
CCCCN(C(=O)c1ccc2c(c1)OCO2)c1ccccc1	i	-11	-5.4*	i	i	i
COc1ccccc1N(Cc1ccccc1)S(=O)(=O)c1cccc(C(=O)Nc2ccc(C)cn2)c1	i	-18	-0.91	i	i	6*
Cc1cc(OCC(=O)N(C)Cc2ccccc2)ccc1Br	i	-8	1.3	i	-7.3*	i
CN1C(=O)NC(=O)C1c1ccccc1 (stereo unspecified)	/	/	/	i	/	/
CC1Cc2ccccc2N1C(=O)COC(=O)/C=C/c1ccc(F)cc1 (stereo unspecified)	/	/	/	i	/	/
COc1ccc(-c2csc(NC(=S)NC(=O)c3ccco3)n2)cc1Br	i	11*	-0.17	i	i	i
Clc1ccc(CONc2ncnc3nonc23)c(Cl)c1	i	-25	-1.6	i	i	7*
N#Cc1c(NC(=O)C2CC=CCC2C(=O)O)sc2c1CCCCCC2 (stereo unspecified)	i	-5	0.21	i	i	i
Cc1ccc(C)c(N2CCN(c3nc4ccccc4c(=O)n3Cc3ccccc3)CC2)c1	i	-12	1.6	i	-7.6*	i
O=C(Cc1noc2ccccc12)NNC(=S)Nc1ccccc1	i	5.7*	-0.34	i	i	i
CCCOC(=O)c1ccc(OC(=O)c2ccco2)cc1	i	-9	-4.4*	i	i	i
